Our source for the CT50 and Ratio values is ChEMBL document CHEMBL1139450, “Synthesis of a novel nitroimidazole-spermidine derivative as a tumor-targeted hypoxia-selective cytotoxin” (2004).

Test [1] deals with V79. Put plainly: Cytotoxicity of compound was assessed against suspended V79 cells exposed to 4 uM spermidine under hypoxic conditions in clonogenic assay. Type of test: functional, Cricetulus griseus. The method in brief:
(§1)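 Clonogenic assay in suspended V79 Chinese hamster lung fibroblasts exposed to drug in air (A) or N2 (H). CT50 is the drug concentration (mM) that cuts clonogenicity to 50% of matched controls; mean ± SEM of 4 determinations. Where used, DFMO was given to exponentially growing monolayers in air for 48 h beforehand. Spermidine was added alongside the drug under the same conditions. Student's t-test was run against matched controls.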

The nature of test [2]: Ratio of CT50 in aerobic condition to CT50 in hypoxic condition when V79 cells were exposed to 1 mM DFMO (CT50A/CT50H). Type of test: functional. Summed up: (§2)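 Ratio of aerobic to hypoxic CT50 (CT50A/CT50H, air vs N2) from clonogenic assays in suspended V79 cells; each CT50 is the mean of 4 determinations. Where used, DFMO pretreatment was given to monolayers in air for 48 h. Spermidine was co-administered with the drug under the same conditions.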

A short description of test [3]: Ratio of CT50 in aerobic condition to CT50 in hypoxic condition when V79 cells were exposed to 4 uM spermidine and 0.1 mM DFMO (CT50A/CT50H). The class given is functional. Summed up: as §2
The subject of test [4] is V79. Put plainly: Cytotoxicity of compound was assessed against suspended V79 cells exposed to 1 mM DFMO for 48 hr under hypoxic conditions in clonogenic assay. The class given is functional, Cricetulus griseus. The method in brief: as §1
For test [5], the system named is V79. Put plainly: Cytotoxicity of compound was assessed against suspended V79 cells exposed to 0.1 mM DFMO and 4 uM spermidine under aerobic conditions in clonogenic assay. The class given is functional, Cricetulus griseus. Summed up: as §1
Test [6] deals with V79. Put plainly: Cytotoxicity of compound was assessed against suspended V79 cells exposed to 0.1 mM DFMO and 4 uM spermidine under hypoxic conditions in clonogenic assay. The class given is functional, Cricetulus griseus. The method in brief: as §1
Test [7] has as its system V79. Put plainly: Cytotoxicity of compound was assessed against suspended V79 cells exposed to 1 mM DFMO for 48 hr under aerobic conditions in clonogenic assay. The class given is functional, Cricetulus griseus. The method in brief:
as §1

A short description of test [8]: Ratio of CT50 in aerobic condition to CT50 in hypoxic condition (CT50A/CT50H). Type of test: functional. Summed up:
as §2

The nature of test [9]: Ratio of CT50 in aerobic condition to CT50 in hypoxic condition when V79 cells were exposed to 4 uM spermidine (CT50A/CT50H). Type of test: functional. Summed up: as §2
In test [10] the test system is V79. Nature of the test: Cytotoxicity of compound was assessed against suspended V79 cells treated with 4 uM spermidine under aerobic conditions in clonogenic assay. The class given is functional, Cricetulus griseus. Summed up: as §1
Test [11] deals with V79. Put plainly: Cytotoxicity of compound was assessed against suspended V79 cells exposed to 1 mM DFMO and 0.5 mM spermidine under aerobic conditions in clonogenic assay. Type of test: functional, Cricetulus griseus. Summed up: as §1
The subject of test [12] is V79. Nature of the test: Cytotoxicity of compound was assessed against suspended V79 cells under hypoxic conditions in clonogenic assay. The class given is functional, Cricetulus griseus. Summed up:
as §1

Test [13] has as its system V79. Nature of the test: Cytotoxicity of compound was assessed against suspended V79 cells under aerobic conditions in clonogenic assay. Type of test: functional, Cricetulus griseus. The method in brief:
as §1

As to `Cl.Cl.Cl.NCCCCN(CCCN)CC(O)Cn1ccnc1[N+](=O)[O-]` (stereo not drawn), the CT50 in the test with V79 [1] turned out to be 1.15 mM; in the test with V79 [4], 0.74 mM; in the test with V79 [5], 1.15 mM; in the test with V79 [6], 0.88 mM; in the test on V79 [7], 1.63 mM; in the test with V79 [10] it was 2.64 mM. The values for the CT50 with V79 [11], in the test with V79 [12] and in the test on V79 [13] were 0.63 mM, 1.28 mM and 2.6 mM, respectively. Besides, the Ratio in test [2] is 2.2; in test [3], 1.3; in [8], 2; in [9], 2.3.
